Test results taken from ChEMBL document CHEMBL4359826, “Preparation of bivalent agonists for targeting the mu opioid and cannabinoid receptors” (Eur J Med Chem, 2019).
Calls of active or inactive are those of the source.

Key:
Rattus norvegicus [1] = species on record: Rattus norvegicus; settings: Wistar, Brain, Membranes, at 10 µM
Cannabinoid receptor [2] = target: T1, Cannabinoid receptor (Rattus norvegicus, UniProt Q9QZN9+P20272); experiment: Displacement of [3H]JWH-018 from CB1R/CB2R in Wistar rat brain membranes after 60 mins by liquid scintillation analysis; format: cell membranes
[3] = Agonist activity at MOR/CB1R/CB2R receptor in Wistar rat brain membranes after 60 mins by [35S]-GTPgammaS binding assay; format: cell membranes
Cannabinoid receptor [4] = target: T1, Cannabinoid receptor; format: cell membranes, Wistar, Brain, Membranes
Mu-type opioid receptor = Mu-type opioid receptor (Rattus norvegicus, UniProt P33535); experiment: Displacement of [3H]DAMGO from MOR in Wistar rat brain membranes after 60 mins by liquid scintillation analysis; format: cell membranes
Chain of Mu-type opioid receptor (P33535 whole entry): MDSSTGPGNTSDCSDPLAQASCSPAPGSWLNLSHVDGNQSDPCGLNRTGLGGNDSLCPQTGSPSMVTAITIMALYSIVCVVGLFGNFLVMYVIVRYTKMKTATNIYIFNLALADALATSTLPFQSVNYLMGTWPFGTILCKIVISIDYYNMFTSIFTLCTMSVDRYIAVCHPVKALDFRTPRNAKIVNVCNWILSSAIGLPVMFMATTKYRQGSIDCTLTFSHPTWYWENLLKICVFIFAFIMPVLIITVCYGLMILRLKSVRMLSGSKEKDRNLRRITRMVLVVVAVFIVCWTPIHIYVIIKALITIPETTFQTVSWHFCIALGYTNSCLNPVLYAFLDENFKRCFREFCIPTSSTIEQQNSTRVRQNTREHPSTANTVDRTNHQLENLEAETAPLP

[5] = target: Kappa-type opioid receptor (Cavia porcellus, UniProt P41144); format: cell membranes, Brain, Membranes
Chain of Kappa-type opioid receptor (P41144 whole entry): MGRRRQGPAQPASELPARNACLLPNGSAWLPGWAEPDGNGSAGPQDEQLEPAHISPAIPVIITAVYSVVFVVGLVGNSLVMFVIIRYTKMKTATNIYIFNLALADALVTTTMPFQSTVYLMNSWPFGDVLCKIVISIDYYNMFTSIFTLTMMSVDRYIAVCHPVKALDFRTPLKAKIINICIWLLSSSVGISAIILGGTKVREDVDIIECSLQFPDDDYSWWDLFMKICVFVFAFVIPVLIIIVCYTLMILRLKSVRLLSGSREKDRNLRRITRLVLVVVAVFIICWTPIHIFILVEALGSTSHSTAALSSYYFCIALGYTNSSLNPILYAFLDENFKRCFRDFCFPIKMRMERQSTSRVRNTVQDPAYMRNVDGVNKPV

[6] = target: Delta-type opioid receptor (Rattus norvegicus, UniProt P33533); experiment: Displacement of [3H]Ile5,6-deltorphin-2 from DOR in Wistar rat brain membranes after 60 mins by liquid scintillation analysis; format: cell membranes
Chain of Delta-type opioid receptor (P33533 whole entry): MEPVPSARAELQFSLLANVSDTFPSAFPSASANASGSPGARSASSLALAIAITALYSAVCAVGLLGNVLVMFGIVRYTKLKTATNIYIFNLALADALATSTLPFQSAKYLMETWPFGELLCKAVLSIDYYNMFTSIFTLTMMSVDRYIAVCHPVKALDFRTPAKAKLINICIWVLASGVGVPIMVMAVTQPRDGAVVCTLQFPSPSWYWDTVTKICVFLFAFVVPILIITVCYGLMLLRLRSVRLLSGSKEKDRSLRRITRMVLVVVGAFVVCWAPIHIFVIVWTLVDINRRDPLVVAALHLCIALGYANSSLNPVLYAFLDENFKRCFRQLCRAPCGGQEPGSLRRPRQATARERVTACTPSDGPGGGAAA

[7] = target: T2, Cannabinoid receptor 2 (Rattus norvegicus) (UniProt Q9QZN9); experiment: Displacement of [3H]JWH-018 from CB2R in Wistar rat brain membranes at 10 uM after 60 mins by liquid scintillation analysis relative to control; format: cell membranes
T2 sequence (whole entry): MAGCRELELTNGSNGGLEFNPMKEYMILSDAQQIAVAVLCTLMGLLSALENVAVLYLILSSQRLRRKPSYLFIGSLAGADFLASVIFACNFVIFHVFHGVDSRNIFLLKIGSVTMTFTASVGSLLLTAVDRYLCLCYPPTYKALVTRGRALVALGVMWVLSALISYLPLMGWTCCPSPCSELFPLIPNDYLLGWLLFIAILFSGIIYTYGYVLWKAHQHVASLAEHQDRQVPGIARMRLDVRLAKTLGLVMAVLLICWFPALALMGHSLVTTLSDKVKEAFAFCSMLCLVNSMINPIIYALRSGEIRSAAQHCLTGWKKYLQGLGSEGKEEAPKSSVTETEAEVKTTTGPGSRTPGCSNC
Method in brief: (§1)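 Whole rat brain membranes (cerebellum removed; 0.3–0.5 mg/mL protein) in 50 mM Tris-HCl pH 7.4 with 2.5 mM EGTA, 5 mM MgCl2 and 0.5 mg/mL fatty-acid-free BSA, 30 °C. Kinetics used 0.6 nM [3H]JWH-018: association over 0–90 min, dissociation started with 10 µM JWH-018 after 60 min. Saturation over 0.5–35 nM. Competitors at 10^-11–10^-5 M, 60 min. Nonspecific binding with 10 µM JWH-018. Filtration onto PEI-soaked GF/B filters; n≥3.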

[8] = target: T3, Cannabinoid receptor (Rattus norvegicus) (UniProt Q9QZN9+P20272); experiment: Antagonist activity at CB1R/CB2R in Wistar rat brain membranes at 10 uM in presence of JWH-018 after 60 mins by [35S]-GTPgammaS binding assay relative to control; format: functional, cell membranes
T3 sequence (P20272 whole entry, looked up, one chain of several): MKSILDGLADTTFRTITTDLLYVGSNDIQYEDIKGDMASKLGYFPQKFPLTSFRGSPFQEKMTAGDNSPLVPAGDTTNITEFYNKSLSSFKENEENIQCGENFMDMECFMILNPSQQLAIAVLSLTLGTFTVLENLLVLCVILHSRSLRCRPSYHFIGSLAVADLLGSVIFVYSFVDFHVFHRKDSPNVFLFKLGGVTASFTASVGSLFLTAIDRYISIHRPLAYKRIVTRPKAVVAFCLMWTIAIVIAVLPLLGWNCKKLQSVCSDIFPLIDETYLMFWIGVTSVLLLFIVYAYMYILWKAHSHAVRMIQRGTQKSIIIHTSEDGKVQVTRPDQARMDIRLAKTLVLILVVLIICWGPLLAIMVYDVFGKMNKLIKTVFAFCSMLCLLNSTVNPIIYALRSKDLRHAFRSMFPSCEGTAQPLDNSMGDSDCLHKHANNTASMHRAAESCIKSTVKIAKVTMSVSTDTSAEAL
Method in brief: (§2)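 Rat brain membranes (30 µg protein/tube) incubated 60 min at 30 °C with 0.05 nM [35S]GTPγS and ligand at 10^-10–10^-5 M. Buffer: 50 mM Tris-HCl pH 7.4 with 30 µM GDP, 100 mM NaCl, 3 mM MgCl2, 1 mM EGTA. […] Nonspecific binding taken with 10 µM GTPγS; basal set as 100%. Filtration and scintillation counting; n≥3.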

[9] = target: T3, Cannabinoid receptor (Rattus norvegicus); experiment: Displacement of [3H]JWH-018 from CB1R/CB2R in Wistar rat brain membranes at 10 uM after 60 mins by liquid scintillation analysis; format: cell membranes
Method in brief: as §1

Cannabinoid receptor 1 = Cannabinoid receptor 1 (Rattus norvegicus, UniProt P20272); experiment: Agonist activity at CB1R in Wistar rat brain membranes in presence of rimonabant after 60 mins by [35S]-GTPgammaS binding assay; format: functional, cell membranes
Chain of Cannabinoid receptor 1 (P20272 whole entry): as the sequence (P20272 whole entry, looked up, one chain of several) above
Method in brief: as §2

[10] = target: Cannabinoid receptor 1 (Rattus norvegicus) (UniProt P20272); experiment: Agonist activity at CB1R in Wistar rat brain membranes at 10 uM in presence of rimonabant after 60 mins by [35S]-GTPgammaS binding assay relative to control; format: functional, cell membranes
Chain of Cannabinoid receptor 1 (Rattus norvegicus) (P20272 whole entry): as the sequence (P20272 whole entry, looked up, one chain of several) above
Method in brief: as §2

Rattus norvegicus [11] = species on record: Rattus norvegicus; experiment: Agonist activity at MOR/CB1R/CB2R in Wistar rat brain membranes at 10 uM in presence of naloxone,rimonabant and AM630 after 60 mins by [35S]-GTPgammaS binding assay relative to control; format: cell membranes
Method in brief: as §2

Rattus norvegicus [12] = experiment: Effect on nociception of the contralateral paw in rat model of sodium iodoacetate-induced osteoarthritis paw withdrawal threshold in late phase at 20 ug administered as intrathecal injection measured after 60 to 90 mins by Von Frey test (reference value: 43 +/- 3.4 g); format: organism-based; settings: in vivo, icv_or_intrathecal
Rattus norvegicus [13] = species on record: Rattus norvegicus; experiment: Agonist activity at MOR/CB1R/CB2R in Wistar rat brain membranes after 60 mins by [35S]-GTPgammaS binding assay relative to control; format: cell membranes
Method in brief: as §2

Cannabinoid receptor 2 = target: T4, Cannabinoid receptor 2 (Rattus norvegicus, UniProt Q9QZN9); experiment: Agonist activity at CB2R in Wistar rat brain membranes in presence of AM630 after 60 mins by [35S]-GTPgammaS binding assay; format: functional, cell membranes
T4 sequence (Q9QZN9 whole entry): T2 sequence (whole entry)
Method in brief: as §2

[14] = target: T2, Cannabinoid receptor 2 (Rattus norvegicus); experiment: Agonist activity at CB2R in Wistar rat brain membranes at 10 uM in presence of AM630 after 60 mins by [35S]-GTPgammaS binding assay relative to control; format: functional, cell membranes
Method in brief: as §2

Rattus norvegicus [15] = experiment: Effect on nociception of the contralateral paw in rat model of sodium iodoacetate-induced osteoarthritis paw withdrawal threshold in early phase at 20 ug administered as intrathecal injection measured up to 45 mins by Von Frey test (reference value: 44 +/- 2.4 g); format: organism-based; settings: in vivo, icv_or_intrathecal, 0.75 h
Rattus norvegicus [16] = experiment: Antiallodynic activity in sodium iodoacetate-induced rat model of osteoarthritis assessed as increase in maximum effect in early phase at 20 ug administered as intrathecal injection measured up to 45 mins by Von Frey test; format: functional, organism-based
Mus musculus = experiment: Antinociceptive activity in CD-1 mouse assessed as increase in thermal latency at 10 mg/kg, iv after 15 to 120 mins by hot plate technique; format: functional, organism-based
Method in brief: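 Male CD-1 mice (25 g) given 10 mg/kg i.v. in 10 mL/kg; vehicle saline with 5% DMSO. Hot plate held at 55.0 °C. Latency to paw lick or jump, cut-off 60 s, read at 15–120 min. Baseline is the mean of three pre-test readings. Data given as %MPE; n=6/group.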

Rattus norvegicus [17] = species on record: Rattus norvegicus; experiment: Antagonist activity at MOR/CB1R/CB2R in Wistar rat brain membranes at 10 uM in presence of N-[6-[[2-[[(4R,4aS,7aR,12bS)-4a-hydroxy-9-methoxy-3-methyl-2,4,5,6,7a,13-hexahydro-1H-4,12-methanobenzofuro[3,2-e]isoquinoline-7-ylidene]amino]oxyacetyl]amino]hexyl]-6-[3-(naphthalene-1-carbonyl)indol-1-yl]hexanamide after 60 mins by [35S]-GTPgammaS binding assay relative to control; format: cell membranes
Method in brief: as §2

[18] = target: Mu-type opioid receptor (Rattus norvegicus) (UniProt P33535); experiment: Antagonist activity at MOR in Wistar rat brain membranes at 10 uM in presence of oxycodone after 60 mins by [35S]-GTPgammaS binding assay relative to control; format: functional, cell membranes
Chain of Mu-type opioid receptor (Rattus norvegicus) (P33535 whole entry): as the sequence (P33535 whole entry) above
Method in brief: (§3)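 Rat brain membranes (30 µg protein/tube) incubated 60 min at 30 °C with 0.05 nM [35S]GTPγS and ligand at 10^-10–10^-5 M. Buffer: 50 mM Tris-HCl pH 7.4 with 30 µM GDP, 100 mM NaCl, 3 mM MgCl2, 1 mM EGTA. Nonspecific binding taken with 10 µM GTPγS; basal set as 100%. Filtration and scintillation counting; n≥3.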

Rattus norvegicus [19] = species on record: Rattus norvegicus; experiment: Antagonist activity at MOR/CB1R/CB2R in Wistar rat brain membranes at 10 uM in presence of (S)-N-((2R,8S)-18-(3-(1-naphthoyl)-1H-indol-1-yl)-8-benzyl-3,6,9,12-tetraoxo-4,7,10,13-tetraazaoctadecan-2-yl)-2-amino-3-(4-hydroxyphenyl)propanamide after 60 mins by liquid scintillation analysis relative to control; format: cell membranes
Method in brief: as §2

[20] = target: Mu-type opioid receptor (Rattus norvegicus) (UniProt P33535); experiment: Antagonist activity at MOR in Wistar rat brain membranes at 10 uM in presence of Tyr-D-Ala-Gly-Phe-NH2 after 60 mins by [35S]-GTPgammaS binding assay relative to control; format: functional, cell membranes
Method in brief: as §3

Molecule	Emax (Rattus norvegicus [1]) [%]	Ki (Cannabinoid receptor [2]) [nM]	EC50 [3] [nM]	Ki (Cannabinoid receptor [4]) [nM]	Ki (Mu-type opioid receptor) [nM]	Ki [5] [nM]	Ki [6] [nM]	also measured
CC(=O)NCCCCCn1cc(C(=O)c2cccc3ccccc23)c2ccccc21	83	145	2150	149	–	–	–	–
C[C@@H](NC(=O)[C@@H](N)Cc1ccc(O)cc1)C(=O)NCC(=O)N[C@@H](Cc1ccccc1)C(=O)NCCCCCn1cc(C(=O)c2cccc3ccccc23)c2ccccc21	110	1013	1800	823	50	231	214	–
COc1ccc(C(=O)c2c(C)n(CCN3CCOCC3)c3cc(I)ccc23)cc1	–	27	–	–	–	–	–	Activity [7]: 70%; Emax [8]: 100%
Cc1c(C(=O)NN2CCCCC2)nn(-c2ccc(Cl)cc2Cl)c1-c1ccc(Cl)cc1	–	–	–	–	–	–	–	Emax [8]: 100%
CCCCCn1cc(C(=O)c2cccc3ccccc23)c2cc(Br)ccc21	–	59	–	–	–	–	–	–
COc1ccc2c3c1O[C@H]1/C(=N\OCC(=O)NCCN)CC[C@@]4(O)[C@@H](C2)N(C)CC[C@]314	113	–	450	–	17	471	533	–
H-RVDPVNFKLLSH-OH	–	> 10000	–	–	–	–	–	–
C=CCN1CC[C@]23c4c5ccc(O)c4O[C@H]2C(=O)CC[C@@]3(O)[C@H]1C5	–	–	–	–	–	–	–	Activity [9]: inactive
C[C@@H](NC(=O)[C@@H](N)Cc1ccc(O)cc1)C(=O)NCC(=O)N[C@@H](Cc1ccccc1)C(=O)NCC(=O)NCCCCCn1cc(C(=O)c2cccc3ccccc23)c2ccccc21	160	251	114	317	–	63	134	EC50 (Cannabinoid receptor 1): 378 nM; Emax [10]: 125%; Emax (Rattus norvegicus [11]): 100%; Activity (Rattus norvegicus [12]): 35 g; Emax (Rattus norvegicus [13]): 161%; EC50 (Cannabinoid receptor 2): 671 nM; Emax [14]: 148%; Activity (Rattus norvegicus [15]): 39 g; Activity (Rattus norvegicus [16]): Active; Activity (Mus musculus): Active
NC(=O)[C@H](Cc1ccccc1)NC(=O)[C@H](Cc1ccccc1)NC(=O)[C@@H]1CCCN1C(=O)[C@@H](N)Cc1ccc(O)cc1	–	–	–	–	–	–	–	Activity [9]: inactive
COc1ccc2c3c1O[C@H]1/C(=N\OCC(=O)O)CC[C@@]4(O)[C@@H](C2)N(C)CC[C@]314	109	–	225	–	24	> 10000	110	–
NCCCCCn1cc(C(=O)c2cccc3ccccc23)c2ccccc21	102	190	–	269	–	–	–	–
COc1ccc2c3c1O[C@H]1/C(=N\OCC(=O)NCCNC(=O)CCCCCn4cc(C(=O)c5cccc6ccccc56)c5ccccc54)CC[C@@]4(O)[C@@H](C2)N(C)CC[C@]314	100	255	–	9.3	33	337	623	Emax (Rattus norvegicus [17]): 102%; Emax [18]: 101%; Emax [8]: 107%; Emax (Rattus norvegicus [19]): 103%; Emax [20]: 102%
CC(C)C[C@H](NC(=O)[C@H](Cc1ccccc1)NC(=O)[C@H](CCCCN)NC(=O)[C@H](Cc1ccccc1)NC(=O)[C@H](CC(N)=O)NC(=O)[C@@H](NC(=O)[C@@H]1CCCN1)C(C)C)C(=O)N[C@@H](CO)C(=O)N[C@@H](Cc1cnc[nH]1)C(=O)O [HEMOPRESSIN]	–	2793	–	–	–	–	–	–
C[C@@H](NC(=O)[C@@H](N)Cc1ccc(O)cc1)C(=O)NCC(=O)N[C@@H](Cc1ccccc1)C(=O)NCCC(=O)NCCCCCn1cc(C(=O)c2cccc3ccccc23)c2ccccc21	114	919	18	1216	48	151	190	–
COc1ccc2c3c1O[C@H]1/C(=N\OCC(=O)NCCCOCCOCCOCCCN)CC[C@@]4(O)[C@@H](C2)N(C)CC[C@]314	112	–	200	–	74	503	757	–
C[C@@H](NC(=O)[C@@H](N)Cc1ccc(O)cc1)C(=O)NCC(=O)N[C@@H](Cc1ccccc1)C(=O)NCCCC(=O)NCCCCCn1cc(C(=O)c2cccc3ccccc23)c2ccccc21	125	928	60	1042	20	50	92	–
O=C(O)CCCCCn1cc(C(=O)c2cccc3ccccc23)c2ccccc21	81	247	4220	205	–	–	–	–
H-PVNFKFL-OH	–	> 10000	–	–	–	–	–	–
COc1ccc2c3c1O[C@H]1/C(=N\OCC(=O)NCCCOCCOCCOCCCNC(=O)CCCCCn4cc(C(=O)c5cccc6ccccc56)c5ccccc54)CC[C@@]4(O)[C@@H](C2)N(C)CC[C@]314	99	183	–	78	20	186	386	Emax (Rattus norvegicus [17]): 101%; Emax [18]: 100%; Emax [8]: 110%; Emax (Rattus norvegicus [19]): 99%; Emax [20]: 97%
CN1CC[C@]23c4c5ccc(O)c4O[C@H]2[C@@H](O)C=C[C@H]3[C@H]1C5	–	–	–	–	–	–	–	Activity [9]: inactive
COc1ccc2c3c1O[C@H]1/C(=N\OCC(=O)NCCCCCCN)CC[C@@]4(O)[C@@H](C2)N(C)CC[C@]314	111	–	305	–	41	380	659	–
NC(=O)[C@H](Cc1ccccc1)NC(=O)[C@H](Cc1c[nH]c2ccccc12)NC(=O)[C@@H]1CCCN1C(=O)[C@@H](N)Cc1ccc(O)cc1	–	–	–	–	–	–	–	Activity [9]: inactive
